T1: GST-pRbABC (residues 376–928) (UniProt P06400 376-928)
T1 sequence (looked up): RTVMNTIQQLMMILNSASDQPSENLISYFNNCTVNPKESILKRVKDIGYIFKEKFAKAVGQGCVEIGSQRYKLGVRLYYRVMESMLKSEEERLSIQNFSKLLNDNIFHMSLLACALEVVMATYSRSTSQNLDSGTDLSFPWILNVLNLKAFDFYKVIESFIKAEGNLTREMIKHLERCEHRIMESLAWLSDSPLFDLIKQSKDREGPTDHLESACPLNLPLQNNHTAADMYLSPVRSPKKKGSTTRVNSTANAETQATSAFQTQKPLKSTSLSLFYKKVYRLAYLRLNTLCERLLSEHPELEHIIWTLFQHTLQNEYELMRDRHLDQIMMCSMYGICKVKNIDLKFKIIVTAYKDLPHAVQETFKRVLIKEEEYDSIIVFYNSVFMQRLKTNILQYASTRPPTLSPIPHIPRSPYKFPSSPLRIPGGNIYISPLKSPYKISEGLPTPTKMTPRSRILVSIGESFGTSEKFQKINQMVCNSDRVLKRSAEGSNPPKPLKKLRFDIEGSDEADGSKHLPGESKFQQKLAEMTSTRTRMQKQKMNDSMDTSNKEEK

B1: 6xHis-HPV1AE7_(CR2-3) (residues 16–93) (domain or fragment)
chain: EPSVLDLDLYCYEEVPPDDIEEELVSPQQPYAVVASCAYCEKLVRLTVLADHSAIRQLEELLLRSLNIVCPLCTLQRQ
B2: 6xHis-Ad5E1A_(CR1-3) (residues 36–189) (domain or fragment)
chain: SHFEPPTLHELYDLDVTAPEDPNEEAVSQIFPDSVMLAVQEGIDLLTFPPAPGSPEPPHLSRQPEQPEQRALGPVSMPNLVPEVIDLTCHEAGFPPSDDEDEEGEEFVLDYVEHPGHGCRSCHYHRRNTGDPDIMCSLCYMRTCGMFVYSPVSE

Assays:
SiHa cells = experiment: Flow cytometry, DNA content by propidium iodide staining; format: cell-based, human; conditions: 2 µM, 48 hours
How it was run: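 Cells seeded at 1×105 per 60 mm dish; next day test compound or DMSO added for 48 hr. Cells trypsinized, PBS-washed, fixed in 80% ethanol, pelleted 500g 5 min, stained with PI (100 µL 2mg/ml PI plus 10 µg RNase A in 10 mL PBS). DNA content analysed by flow cytometry; apoptotic fraction taken from area under the corresponding histogram region.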

[1] = target: E7 LxCxE peptide LxCxE peptide (Human papillomavirus type 16) (UniProt P03129); conditions: cited from earlier work
Chain of E7 LxCxE peptide LxCxE peptide (Human papillomavirus type 16) (P03129 whole entry, looked up, the tested form may be a part): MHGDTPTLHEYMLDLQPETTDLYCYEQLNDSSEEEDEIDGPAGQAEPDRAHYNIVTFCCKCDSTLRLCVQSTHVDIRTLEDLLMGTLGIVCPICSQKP

[2] = target: T1, GST-pRbABC (residues 376–928); experiment: ELISA

| Molecule | binding result [2] | also measured |
| --- | --- | --- |
| CN[C@@H]1C[C@H]2O[C@@](C)([C@@H]1OC)n1c3ccccc3c3c4c(c5c6ccccc6n2c5c31)C(=O)NC4 [staurosporine, Staurosporine] |  | apoptotic cells (SiHa cells): 34.3% |
| pRb (from UniProt P06400) |  | Kd [1]: 110 nM |
| B1 | binds |  |
| B2 | binds |  |
